From ChEMBL document CHEMBL1129267, “Aryl 1-but-3-ynyl-4-phenyl-1,2,3,6-tetrahydropyridines as potential antipsychotic agents: synthesis and structure-activity relationships” (J Med Chem, 1996)

Columns and labels:
Mus musculus [1] = test: (§1) Compound was tested for the inhibition of locomotor activity (LMA)by administering Intraperitoneally in mouse.; assay type: functional; details: ip
How it was run: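 Mice dosed ip, then tested immediately for 1 h in darkened cylindrical photobeam chambers. Percent inhibition of locomotor activity relative to vehicle-treated animals; ED50 derived from three to six doses, n = 6-18 animals/dose.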

D(2) dopamine receptor [2] = target: T1, D(2) dopamine receptor (Homo sapiens, UniProt P14416); test: Compound was evaluated […] for Dopamine receptor D2 mitogenesis. [3H]thymidine incorporation in CHO p-5 cells expressing human D2 receptors.; assay type: organism-based
How it was run: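 CHO p-5 cells transfected with human D2L receptor are grown 2 days at 37 °C in medium with 10% calf serum, then rinsed and put in serum-free medium. Compound (in water) is added for 16-17 h, then [³H]thymidine (1 µCi/well) for 4 h. Cells are harvested and counted. Maximal effect is given as % of quinpirole (100%).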

[3] = target: T2, Adrenergic receptor alpha-1 (Rattus norvegicus, UniProt P15823+P23944+P43140); test: Binding affinity against Alpha-1 adrenergic receptor using radioligand [3H]prazosin binding assay.; assay type: protein assay
T2 sequence (P15823 whole entry): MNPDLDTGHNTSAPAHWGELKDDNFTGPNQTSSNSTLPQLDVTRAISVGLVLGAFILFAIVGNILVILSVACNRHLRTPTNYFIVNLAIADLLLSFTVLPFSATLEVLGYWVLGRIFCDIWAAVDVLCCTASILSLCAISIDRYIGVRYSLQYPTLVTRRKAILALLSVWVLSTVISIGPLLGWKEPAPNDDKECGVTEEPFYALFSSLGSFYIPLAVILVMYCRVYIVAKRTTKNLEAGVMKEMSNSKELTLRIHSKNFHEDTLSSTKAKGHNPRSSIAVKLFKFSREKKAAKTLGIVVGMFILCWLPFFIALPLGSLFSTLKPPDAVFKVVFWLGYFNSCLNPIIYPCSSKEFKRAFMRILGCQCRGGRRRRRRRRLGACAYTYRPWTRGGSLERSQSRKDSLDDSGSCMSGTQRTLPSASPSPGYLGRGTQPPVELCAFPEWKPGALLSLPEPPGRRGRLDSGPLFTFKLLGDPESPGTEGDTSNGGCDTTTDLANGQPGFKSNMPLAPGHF
T2 sequence (P23944 whole entry): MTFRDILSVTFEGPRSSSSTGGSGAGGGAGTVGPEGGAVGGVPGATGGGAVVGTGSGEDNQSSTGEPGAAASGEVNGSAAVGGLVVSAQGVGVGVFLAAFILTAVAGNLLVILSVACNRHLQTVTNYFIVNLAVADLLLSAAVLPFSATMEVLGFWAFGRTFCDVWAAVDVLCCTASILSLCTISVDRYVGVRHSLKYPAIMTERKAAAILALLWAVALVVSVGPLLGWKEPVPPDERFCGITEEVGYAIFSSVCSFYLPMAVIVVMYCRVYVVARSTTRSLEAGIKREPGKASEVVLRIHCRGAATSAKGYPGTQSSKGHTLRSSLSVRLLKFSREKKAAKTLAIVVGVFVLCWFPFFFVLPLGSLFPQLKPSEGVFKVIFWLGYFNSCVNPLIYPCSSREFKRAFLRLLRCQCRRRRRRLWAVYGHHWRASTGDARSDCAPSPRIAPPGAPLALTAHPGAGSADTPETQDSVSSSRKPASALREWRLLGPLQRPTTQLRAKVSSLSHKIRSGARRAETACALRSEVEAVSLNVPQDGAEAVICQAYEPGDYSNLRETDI
T2 sequence (P43140 whole entry): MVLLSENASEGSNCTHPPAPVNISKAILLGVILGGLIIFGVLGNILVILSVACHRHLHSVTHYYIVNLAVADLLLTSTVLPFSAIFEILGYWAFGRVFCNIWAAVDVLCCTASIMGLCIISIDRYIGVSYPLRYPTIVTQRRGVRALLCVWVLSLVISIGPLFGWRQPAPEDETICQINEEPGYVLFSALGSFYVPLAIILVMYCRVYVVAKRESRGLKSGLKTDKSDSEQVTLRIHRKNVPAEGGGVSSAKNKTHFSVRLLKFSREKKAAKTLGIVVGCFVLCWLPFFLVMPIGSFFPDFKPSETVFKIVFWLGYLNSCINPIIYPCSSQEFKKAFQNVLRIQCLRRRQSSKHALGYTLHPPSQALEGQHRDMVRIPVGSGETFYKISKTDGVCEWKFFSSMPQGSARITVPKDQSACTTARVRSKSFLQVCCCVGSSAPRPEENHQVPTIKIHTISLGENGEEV
How it was run: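 Inhibition of [³H]prazosin (0.1 nM final) binding in rat cortex membranes; phentolamine (10 µM final) defines nonspecific binding.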

Rattus norvegicus [4] = test: Compound was tested for the inhibition of locomotor activity (LMA)by administering orally in rat; assay type: functional; details: po
How it was run: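 Rats dosed orally 1 h before a 30 min test in darkened cylindrical photobeam chambers. Percent inhibition of locomotor activity relative to vehicle-treated animals; ED50 derived from three to six doses, n = 6-18 animals/dose.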

Rattus norvegicus [5] = test: Percent reversal of the increase on DOPA levels in the striatum of GBL-treated rats at a dose of 10 mg/kg ip; assay type: functional; details: route intraperitoneal
D(2) dopamine receptor [6] = target: T3, D(2) dopamine receptor (Rattus norvegicus, UniProt P61169); test: Binding affinity against Dopamine receptor D2 in CHO-K1 cells using radioligand [3H]NPA binding assay; assay type: cell-based
D(2) dopamine receptor [7] = target: T3, D(2) dopamine receptor; test: Compound was evaluated for their affinity against dopamine receptor D2 by displacing [3H]-spiperone in rat striatal membrane; assay type: cell membranes, Striatum
How it was run: (§2)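 Rat striatal membranes; [³H]spiperone 0.2 nM final; nonspecific binding defined with (+)-butaclamol 1.0 µM final. Four to six concentrations, each run in triplicate; Ki obtained by nonlinear regression analysis.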

Rattus norvegicus [8] = test: Percent decrease of the firing rate of rat substantia nigra DA neurons at a dose of 2.5 mg/kg ip; assay type: functional; details: route intraperitoneal
Monkey = test: Compound was tested for inhibition of conditioned avoidance after administering perorally(po) in squirrel monkeys; assay type: functional; details: Cebidae, in Saimiri
[9] = target: T4, 5-hydroxytryptamine receptor 1A (Rattus norvegicus, UniProt P19327); test: (§3) Binding affinity against serotonin 5-hydroxytryptamine 1A receptor using radioligand [3H]8-OH-DPAT binding assay; set-up: species or system Homo sapiens
T4 sequence (P19327 whole entry): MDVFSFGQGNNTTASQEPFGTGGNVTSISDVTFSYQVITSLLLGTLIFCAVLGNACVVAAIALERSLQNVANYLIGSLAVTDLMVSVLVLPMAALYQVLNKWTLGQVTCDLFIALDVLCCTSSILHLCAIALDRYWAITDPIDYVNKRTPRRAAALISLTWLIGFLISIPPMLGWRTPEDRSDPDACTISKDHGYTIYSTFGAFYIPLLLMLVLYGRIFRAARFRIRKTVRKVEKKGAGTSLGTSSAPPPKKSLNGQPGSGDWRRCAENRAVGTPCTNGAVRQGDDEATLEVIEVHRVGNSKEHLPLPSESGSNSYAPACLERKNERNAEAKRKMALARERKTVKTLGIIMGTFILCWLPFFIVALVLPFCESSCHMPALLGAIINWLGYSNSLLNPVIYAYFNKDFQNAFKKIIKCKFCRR
How it was run: (§4)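 Rat hippocampal membranes labelled with [³H]-8-OH-DPAT (0.4 nM final); nonspecific binding with 8-OH-DPAT (1 µM).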

D(4) dopamine receptor = target: T5, D(4) dopamine receptor (Homo sapiens, UniProt P21917); test: Binding affinity against human Dopamine receptor D4 in CHO-K1 cells using [3H]spiperone as radioligand; assay type: cell-based
T5 sequence (P21917 whole entry): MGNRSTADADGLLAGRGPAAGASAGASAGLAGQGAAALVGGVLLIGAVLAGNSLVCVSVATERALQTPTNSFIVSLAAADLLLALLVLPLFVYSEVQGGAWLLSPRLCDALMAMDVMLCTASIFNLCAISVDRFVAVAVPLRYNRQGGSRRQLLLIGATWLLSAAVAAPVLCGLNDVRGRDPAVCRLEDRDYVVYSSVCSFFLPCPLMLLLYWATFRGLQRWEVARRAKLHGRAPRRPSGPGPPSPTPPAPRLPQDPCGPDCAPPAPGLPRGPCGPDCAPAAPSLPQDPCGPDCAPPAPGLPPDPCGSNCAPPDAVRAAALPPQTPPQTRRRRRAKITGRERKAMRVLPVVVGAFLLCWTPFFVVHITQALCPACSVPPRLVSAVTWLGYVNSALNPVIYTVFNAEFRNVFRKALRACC
How it was run: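 Human D4.2 receptor expressed in CHO K1 cells; [³H]spiperone 0.2 nM final; nonspecific binding defined with haloperidol 1.0 µM final.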

[10] = target: T4, 5-hydroxytryptamine receptor 1A; test: as §3; how it was run: as §4
D(1A) dopamine receptor [11] = target: T6, D(1A) dopamine receptor (Rattus norvegicus, UniProt P18901); test: Binding affinity against dopamine receptor D1 using radioligand ([3H]-SCH 23390) binding assay
D(2) dopamine receptor [12] = target: T1, D(2) dopamine receptor; test: […] Dopamine receptor D2 mitogenesis measured as [3H]thymidine incorporation in CHO p-5 cells expressing human D2 receptors
How it was run: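 CHO p-5 cells transfected with human D2L are grown 2 days at 37 °C in medium with 10% calf serum, rinsed, and switched to serum-free medium plus compound in water. After 16-17 h, [³H]thymidine (1 µCi/well) is added for 4 h; cells are harvested onto filters and counted.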

D(2) dopamine receptor [13] = target: T3, D(2) dopamine receptor; test: Binding affinity at Dopamine receptor D2 in rat striatal membrane by [3H]spiperone displacement.; assay type: cell membranes, Striatum; how it was run: as §2
D(1A) dopamine receptor [14] = target: T6, D(1A) dopamine receptor; assay type: cell membranes, Brain, Membrane
D(3) dopamine receptor = D(3) dopamine receptor (Homo sapiens, UniProt P35462); test: Binding affinity against human Dopamine receptor D3 in CHO-K1 cells using [3H]spiperone as radioligand; assay type: cell-based
Rattus norvegicus [15] = test: In vivo inhibition of locomotor activity in the rat following p.o. administration.; assay type: functional; details: po
Mus musculus [16] = test: as §1; assay type: functional; details: ip; remark: listed apart in the source

T3 sequence (P61169 whole entry): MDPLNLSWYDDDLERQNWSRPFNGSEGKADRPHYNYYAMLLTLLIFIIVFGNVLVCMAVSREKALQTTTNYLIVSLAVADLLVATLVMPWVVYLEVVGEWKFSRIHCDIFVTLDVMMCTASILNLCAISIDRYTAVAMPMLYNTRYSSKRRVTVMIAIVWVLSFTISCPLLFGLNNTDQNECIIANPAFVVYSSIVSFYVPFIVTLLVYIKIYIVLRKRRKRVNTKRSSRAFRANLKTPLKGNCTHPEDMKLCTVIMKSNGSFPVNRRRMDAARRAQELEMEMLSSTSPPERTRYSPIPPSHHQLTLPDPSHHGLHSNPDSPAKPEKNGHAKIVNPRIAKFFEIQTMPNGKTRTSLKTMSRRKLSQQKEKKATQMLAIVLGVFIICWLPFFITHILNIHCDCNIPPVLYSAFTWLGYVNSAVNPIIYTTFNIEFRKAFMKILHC
T6 sequence (P18901 whole entry): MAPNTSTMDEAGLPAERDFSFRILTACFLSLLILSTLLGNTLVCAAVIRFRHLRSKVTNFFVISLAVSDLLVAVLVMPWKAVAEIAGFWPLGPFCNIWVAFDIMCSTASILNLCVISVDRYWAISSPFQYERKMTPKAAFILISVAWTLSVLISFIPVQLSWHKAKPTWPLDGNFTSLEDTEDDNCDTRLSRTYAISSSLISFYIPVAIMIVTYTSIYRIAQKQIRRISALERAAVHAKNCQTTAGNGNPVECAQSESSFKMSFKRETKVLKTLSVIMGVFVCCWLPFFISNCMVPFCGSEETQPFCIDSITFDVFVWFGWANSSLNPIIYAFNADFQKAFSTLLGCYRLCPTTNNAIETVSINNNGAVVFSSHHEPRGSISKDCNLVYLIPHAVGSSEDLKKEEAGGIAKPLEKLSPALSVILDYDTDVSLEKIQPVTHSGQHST
D(3) dopamine receptor, sequence (P35462 whole entry): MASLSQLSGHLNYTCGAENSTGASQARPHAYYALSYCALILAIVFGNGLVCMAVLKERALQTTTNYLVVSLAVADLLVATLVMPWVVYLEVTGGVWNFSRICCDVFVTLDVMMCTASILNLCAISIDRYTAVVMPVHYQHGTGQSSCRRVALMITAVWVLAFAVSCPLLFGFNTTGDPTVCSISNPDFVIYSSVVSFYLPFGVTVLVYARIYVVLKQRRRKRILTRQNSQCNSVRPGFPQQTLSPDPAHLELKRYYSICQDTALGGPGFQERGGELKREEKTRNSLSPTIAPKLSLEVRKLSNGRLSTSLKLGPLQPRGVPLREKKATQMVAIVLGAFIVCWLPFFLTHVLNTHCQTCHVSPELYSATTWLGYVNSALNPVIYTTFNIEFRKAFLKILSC
T1 sequence (P14416 whole entry): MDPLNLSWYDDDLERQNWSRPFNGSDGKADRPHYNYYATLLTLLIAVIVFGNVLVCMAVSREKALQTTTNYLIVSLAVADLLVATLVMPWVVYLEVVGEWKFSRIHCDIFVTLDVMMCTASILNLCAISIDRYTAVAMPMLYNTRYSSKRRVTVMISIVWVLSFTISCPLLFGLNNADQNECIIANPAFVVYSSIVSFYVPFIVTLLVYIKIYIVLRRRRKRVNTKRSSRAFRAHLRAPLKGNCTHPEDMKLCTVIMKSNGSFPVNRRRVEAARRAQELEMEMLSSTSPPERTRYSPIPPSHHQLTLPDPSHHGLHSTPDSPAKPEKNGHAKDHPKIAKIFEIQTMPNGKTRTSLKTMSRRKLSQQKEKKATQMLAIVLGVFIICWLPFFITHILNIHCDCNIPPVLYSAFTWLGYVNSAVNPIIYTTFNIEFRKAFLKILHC

| Compound | ED50 (Mus musculus [1]) | Max effect (D(2) dopamine receptor [2]) | Ki [3] | ED50 (Rattus norvegicus [4]) | Decrease (Rattus norvegicus [5]) | Ki (D(2) dopamine receptor [6]) | Ki (D(2) dopamine receptor [7]) | Decrease (Rattus norvegicus [8]) | ED50 (Monkey) | Ki [9] | Ki (D(4) dopamine receptor) | Ki [10] | Ki (D(1A) dopamine receptor [11]) | EC50 (D(2) dopamine receptor [12]) | Ki (D(2) dopamine receptor [13]) | Ki (D(1A) dopamine receptor [14]) | Ki (D(3) dopamine receptor) | ED50 (Rattus norvegicus [15]) | ED50 (Mus musculus [16]) |
| --- | --- | --- | --- | --- | --- | --- | --- | --- | --- | --- | --- | --- | --- | --- | --- | --- | --- | --- | --- |
| Nc1cccc(C#CCCN2CC=C(c3ccccc3)CC2)c1 | 0.68 mg/kg | 75% | 0.107 µM | 5.6 mg/kg | 42% | 0.018 µM | 0.087 µM | 98% | 9.3 mg/kg | 1.55 µM |  |  |  |  |  |  |  |  |  |
| Nc1ccc(C#CCCN2CC=C(c3ccccc3)CC2)cc1 |  | 49% | 0.0345 µM | 2.7 mg/kg |  | 0.00067 µM | 0.048 µM | 81% | 3.8 mg/kg |  | 0.228 µM | > 10 µM | > 10 µM |  |  |  |  |  |  |
| C(#Cc1cccnc1)CCN1CC=C(c2ccccc2)CC1 |  |  | 0.0141 µM |  |  | 0.0033 µM |  | 100% | 10.1 mg/kg |  | 0.681 µM | 0.555 µM |  | 0.0017 µM | 0.037 µM | 5 µM | 0.02 µM | 1.4 mg/kg |  |
| Nc1ccc(C#CCCN2CC=C(c3ccccc3)CC2)nc1 |  |  | 0.0575 µM |  |  | 0.0019 µM |  | 100% | 0.43 mg/kg |  | 0.371 µM | 0.069 µM |  | 0.0013 µM | 0.063 µM | > 10 µM | 0.0026 µM | 1.7 mg/kg |  |
| Oc1ccc2[nH]cc(CCCCN3CC=C(c4ccccc4)CC3)c2c1 [ROXINDOLE] |  |  |  |  | 64% |  |  | 100% |  |  | 0.024 µM |  |  |  | 0.0091 µM |  | 0.0004 µM | 12.8 mg/kg | 0.2 mg/kg |
| Nc1ccc(C#CCCN2CC=C(c3ccccc3)CC2)cn1 |  |  |  |  |  | 0.019 µM |  | 63% | 2.8 mg/kg |  | 0.278 µM | 0.632 µM |  | 0.0005 µM | 0.033 µM | > 10 µM | 0.007 µM | 2.5 mg/kg | 0.06 mg/kg |
| C(#Cc1ccncc1)CCN1CC=C(c2ccccc2)CC1 |  |  | 0.0258 µM |  |  | 0.0041 µM |  | 93% | 11.9 mg/kg |  | 0.57 µM | 0.593 µM |  | 0.001 µM | 0.032 µM |  | 0.0065 µM | 4.4 mg/kg |  |
